The target of assay [1] is Mitogen-activated protein kinase 14 (Homo sapiens, UniProt Q16539). As to the kind of experiment: Inhibitory activity against p38-alpha kinase.
Assay [2] has as its target T1, Glucagon receptor (Homo sapiens, UniProt P47871). Description: biochemical. It counts as cell-based, CHO.
A short description of assay [3]: Selectivity ratio between the binding value of human glucagon receptor (GGR) with Mg+2 and the value of p38 kinase.
In assay [4] the target is T1, Glucagon receptor. As to the kind of experiment: Binding affinity towards glucagon receptor determined by reduction in binding of [125I]glucagon to the human glucagon receptor (GGR) expressed on CHO cells in presence of Mg+2. It is filed as cell-based. In outline:
(§1)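 Radioligand binding to the glucagon receptor was run with 5 mM Mg2+ added, described as a physiological concentration.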

Assay [5] deals with Glucagon receptor (Mus musculus) (UniProt Q61606). Description: Binding affinity towards glucagon receptor determined by reduction in binding of 125 I-glucagon to the murine glucagon receptor (mGLUR) expressed on CHO cells in presence of Mg+2 at 1 uM. It is filed as cell-based.
Glucagon receptor (Mus musculus), sequence (Q61606 whole entry): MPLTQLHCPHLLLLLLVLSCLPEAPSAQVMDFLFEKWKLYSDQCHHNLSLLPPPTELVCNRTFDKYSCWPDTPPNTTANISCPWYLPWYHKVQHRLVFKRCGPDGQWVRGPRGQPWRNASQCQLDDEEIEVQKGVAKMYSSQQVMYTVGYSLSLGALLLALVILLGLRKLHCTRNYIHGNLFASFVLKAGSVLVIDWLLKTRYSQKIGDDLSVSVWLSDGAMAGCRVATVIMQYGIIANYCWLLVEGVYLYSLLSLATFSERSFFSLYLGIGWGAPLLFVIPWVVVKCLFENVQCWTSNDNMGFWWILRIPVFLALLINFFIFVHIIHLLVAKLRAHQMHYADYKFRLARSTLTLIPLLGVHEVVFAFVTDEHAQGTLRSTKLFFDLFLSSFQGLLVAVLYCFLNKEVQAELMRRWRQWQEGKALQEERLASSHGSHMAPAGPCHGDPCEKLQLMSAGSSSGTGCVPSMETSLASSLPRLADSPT
Assay [6] addresses T2, Glucagon receptor (Mus musculus, UniProt Q61606). Description: Binding affinity towards glucagon receptor determined by reduction in binding of [125I]glucagon to the murine glucagon receptor (GGR) expressed on CHO cells in absence of Mg+2. It is filed as cell-based.
Assay [7] deals with Glucagon receptor (Mus musculus) (UniProt Q61606). As to the kind of experiment: (§2) Binding affinity towards glucagon receptor determined by reduction in binding of 125 I-glucagon to the murine glucagon receptor (mGLUR) expressed on CHO cells in presence of Mg+2. It counts as cell-based. As to conditions: concentration not given here. In outline: as §1
The target in assay [8] is T1, Glucagon receptor. As to the kind of experiment: Binding affinity towards glucagon receptor determined by reduction in binding of 125 I-glucagon to the human glucagon receptor (hGLUR) expressed on CHO cells in absence of Mg+2 at 2 uM. It counts as cell-based.
The target in assay [9] is T2, Glucagon receptor. Described as §2. It is filed as cell-based. In short, it runs like this: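 Mg2+ added at 5 mM, a physiological level, to the binding medium. IC50 reported in µM, with the number of determinations noted; where no IC50 was reached, percent inhibition is given at a single tested concentration.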
Assay [10] is described as follows: Inhibition of p38 kinase at 1 uM.
Assay [11] addresses Glucagon receptor (Mus musculus) (UniProt Q61606). As to the kind of experiment: Binding affinity towards glucagon receptor determined by reduction in binding of 125 I-glucagon to the murine glucagon receptor (mGLUR) expressed on CHO cells in presence of Mg+2 at 3 uM. It counts as cell-based.

T2 sequence (Q61606 whole entry): as above
T1 sequence (P47871 whole entry): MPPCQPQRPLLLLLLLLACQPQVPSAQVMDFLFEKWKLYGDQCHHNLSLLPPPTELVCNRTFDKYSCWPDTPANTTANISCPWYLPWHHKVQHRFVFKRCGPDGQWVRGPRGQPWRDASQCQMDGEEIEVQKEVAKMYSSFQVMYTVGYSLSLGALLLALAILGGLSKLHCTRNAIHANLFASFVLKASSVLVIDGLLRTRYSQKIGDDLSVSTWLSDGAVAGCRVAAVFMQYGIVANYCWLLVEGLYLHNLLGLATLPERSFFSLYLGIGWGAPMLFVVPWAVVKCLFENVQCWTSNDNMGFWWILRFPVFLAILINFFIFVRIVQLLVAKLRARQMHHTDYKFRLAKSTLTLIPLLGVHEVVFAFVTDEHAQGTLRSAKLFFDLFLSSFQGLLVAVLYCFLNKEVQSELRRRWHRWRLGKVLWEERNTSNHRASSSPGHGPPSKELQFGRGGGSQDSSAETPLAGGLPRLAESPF
Mitogen-activated protein kinase 14, sequence (Q16539 whole entry): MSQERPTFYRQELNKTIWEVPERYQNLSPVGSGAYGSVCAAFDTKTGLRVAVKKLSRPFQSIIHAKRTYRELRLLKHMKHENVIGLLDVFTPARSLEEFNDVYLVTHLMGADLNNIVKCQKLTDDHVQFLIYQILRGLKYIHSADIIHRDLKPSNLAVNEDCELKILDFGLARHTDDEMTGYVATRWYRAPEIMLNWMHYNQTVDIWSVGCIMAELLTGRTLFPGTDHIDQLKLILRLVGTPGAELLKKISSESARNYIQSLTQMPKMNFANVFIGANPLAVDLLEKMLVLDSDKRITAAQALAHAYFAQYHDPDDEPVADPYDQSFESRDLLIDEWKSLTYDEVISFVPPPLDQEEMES

Usually IC50 stands for the point on the concentration scale where inhibition reaches its midpoint. For `Nc1ccc(-c2cc(-c3ccc(F)cc3)c(-c3ccncc3)[nH]2)cc1`, the IC50 in [1] is 0.19 µM; in [2], 1.4 µM.

As for `CSc1ccc(-c2cc(-c3ccc(F)cc3)c(-c3ccncc3)[nH]2)cc1`, the values for the IC50 in assay [1] and in [2] were 1.23 µM and 0.29 µM, respectively.

A word on the inhibition: it is the change of the read-out against control, counted positive when it falls. With `Fc1ccc(-c2cc(-c3ccc(Cl)cc3)[nH]c2-c2ccncc2)cc1`, the IC50 came to 1.4 µM in [1], 0.8 µM in [4], 0.2 µM in [6] and 0.08 µM in [2]. In addition, the Ratio in assay [3] turned out to be 0.57. Besides, in assay [5], the inhibition is 43%.

Turning to `CCOc1ccccc1-c1cc(-c2ccc(Cl)cc2)[nH]c1-c1ccncc1`, the IC50 came out at 14.2 µM in assay [1], 0.5 µM in assay [4], 0.34 µM in assay [6] and 0.04 µM in assay [2]. Also, the Ratio in assay [3] is 0.03. The inhibition in [7] amounted to 22%.

Turning to `CN1CCC(c2cc(-c3ccc(F)cc3)c(-c3ccncc3)[nH]2)CC1`, inhibition in assay [1] was half-maximal at 0.02 µM (IC50). Further, the Ratio in assay [3] is more than 130. Moreover, the inhibition in assay [8] was found to be 7%.

For `Cc1ccc(-c2cc(-c3ccc(F)cc3)c(-c3ccncc3)[nH]2)cc1`, the IC50 in assay [1] was found to be 1.69 µM; in assay [4], 2.2 µM; in [2], 0.25 µM. In addition, in assay [3], the Ratio came to 1.3.

On to `Fc1ccc(-c2cc(-c3ccccc3)[nH]c2-c2ccncc2)cc1`, for which the IC50 was determined as 0.8 µM in [1], 2.7 µM in assay [6] and 0.39 µM in assay [2].

`Fc1ccc(-c2cc(C3CCCCC3)[nH]c2-c2ccncc2)cc1`: the IC50 in assay [1] was 0.18 µM; in [4] it was 0.49 µM; in assay [9] it was more than 1 µM; in assay [6], more than 1 µM; in [2] it was 0.09 µM. In addition, the Ratio in assay [3] is 2.7.

Regarding `Clc1ccc(-c2cc(C3CCCCC3)c(-c3ccncc3)[nH]2)cc1`, the IC50 in assay [1] was more than 10 µM; in [4], more than 3 µM; in [9], more than 3 µM; in assay [6] it was 0.06 µM; in [2] it was 0.1 µM.

In the case of `CC(C)(C)c1ccc(-c2cc(-c3ccc(F)cc3)c(-c3ccncc3)[nH]2)cc1`, the values for the IC50 in assay [1] and in assay [2] were more than 10 µM and 0.85 µM, respectively.

`COc1ccccc1-c1cc(-c2ccc(Cl)cc2)[nH]c1-c1ccncc1`: the IC50 in [1] was determined as 2.65 µM; in assay [4], 0.5 µM; in assay [6] it was 0.4 µM; in assay [2] it was 0.07 µM. For the same compound, the Ratio in assay [3] stood at 0.18. The inhibition in [7] was found to be 6%.

As for `O=C(O)c1cc(-c2ccc(Cl)cc2)[nH]c1-c1ccncc1`, the figures for the IC50 in [1] and in assay [2] were more than 1 µM and more than 3 µM, respectively.

Take `COc1ccc(-c2cc(-c3ccc(F)cc3)c(-c3ccncc3)[nH]2)cc1`: the results for the IC50 in assay [1] and in [2] were 2.8 µM and 0.59 µM, respectively.

With `CCCOc1ccccc1-c1cc(-c2ccc(Cl)cc2)[nH]c1-c1ccncc1`, the IC50 in [1] came out at 2.84 µM; in assay [4] it was 0.14 µM; in assay [9], 0.7 µM; in assay [6], 0.03 µM; in [2], 0.008 µM. In assay [3], the Ratio came to 0.05.

As to `Clc1ccc(-c2ccc(-c3ccncc3)[nH]2)cc1`, the IC50 in assay [1] was more than 10 µM; in assay [4], more than 3 µM; in [9], more than 3 µM; in assay [6] it was 0.7 µM; in [2], 0.14 µM.

As to `COc1ccc(-c2cc(-c3ccc(Cl)cc3)[nH]c2-c2ccncc2)cc1`, the IC50 in assay [1] was 1.15 µM; in assay [4] it was 1.6 µM; in assay [6], 0.24 µM; in assay [2] it was 0.1 µM. Besides, the Ratio in assay [3] was 1.4. The inhibition in assay [5] was determined as 16%.

Regarding `CCCOc1cc(Br)ccc1-c1cc(-c2ccc(Cl)cc2)[nH]c1-c1ccncc1`, the IC50 was determined as 0.13 µM in assay [4], 0.83 µM in assay [9], 0.049 µM in [6] and 0.004 µM in [2].

`CC(C)c1cc(-c2ccc(Cl)cc2)[nH]c1-c1ccncc1`: the IC50 in [1] was more than 10 µM; in [4], 0.11 µM; in [9], more than 3 µM; in [6], 0.06 µM; in [2], 0.032 µM.

Consider `COc1cccc(-c2cc(-c3ccc(Cl)cc3)[nH]c2-c2ccncc2)c1`, for which the IC50 in assay [1] amounted to 0.42 µM; in assay [4] it was 0.45 µM; in assay [2], 0.06 µM. In addition, in [3], the Ratio came out at 1.1.

Regarding `Fc1ccc(-c2cc[nH]c2-c2ccncc2)cc1`, the IC50 in [1] is 0.16 µM; in [4], more than 3 µM; in assay [2] it was more than 3 µM. The Ratio in [3] is more than 18.

With `CSc1ccc(-c2cc(-c3ccncc3)c(-c3ccc(F)cc3)[nH]2)cc1`, the IC50 in assay [1] came to 0.044 µM. The inhibition in [8] stood at 0%.

`CC(C)COc1ccccc1-c1cc(-c2ccc(Cl)cc2)[nH]c1-c1ccncc1`: the IC50 is 3.76 µM in assay [1], 0.2 µM in assay [4], 0.15 µM in [6] and 0.003 µM in [2]. The Ratio in [3] was found to be 0.05. In addition, the inhibition in [7] was found to be 17%.

On to `CCOC(=O)c1cc(-c2ccc(Cl)cc2)[nH]c1-c1ccncc1`, for which the IC50 in assay [1] was more than 1 µM; in [4], 0.4 µM; in [9], more than 3 µM; in [6] it was 0.5 µM; in [2] it was 0.09 µM.

For the compound `CC(C)Oc1ccccc1-c1cc(-c2ccc(Cl)cc2)[nH]c1-c1ccncc1`, the IC50 in [1] is 5.54 µM; in assay [4] it was 0.91 µM; in [9], more than 1 µM; in assay [6] it was 0.7 µM; in assay [2] it was 0.03 µM. The Ratio in assay [3] turned out to be 0.16.

As for `O=C(NCc1ccccc1)c1cc(-c2ccc(Cl)cc2)[nH]c1-c1ccncc1`, in assay [2], the IC50 is more than 3 µM. Also, in assay [10], the inhibition is 0%.

On to `Cc1cc(-c2ccc(F)cc2)c(-c2ccncc2)[nH]1`, for which the IC50 in assay [1] is 0.32 µM; in [2], more than 3 µM. Besides, the Ratio in [3] was more than 9.

With `O=[N+]([O-])c1ccc(-c2cc(-c3ccc(F)cc3)c(-c3ccncc3)[nH]2)cc1`, the 50% inhibitory concentration (IC50) in [1] was 0.05 µM; in assay [2] it was 0.36 µM.

On to `Clc1ccc(-c2cc(-c3ccc(Br)cc3)c(-c3ccncc3)[nH]2)cc1`, for which the IC50 was determined as 0.3 µM in assay [1], 2.3 µM in [4] and 0.14 µM in assay [2]. For the same compound, in assay [3], the Ratio was 7.6.

Regarding `Fc1ccc(-c2cc(-c3ccc(Cl)cc3Cl)[nH]c2-c2ccncc2)cc1`, the IC50 stood at 0.42 µM in [1], 0.95 µM in assay [4], 0.34 µM in [6] and 0.04 µM in [2]. For the same compound, in assay [3], the Ratio was determined as 2.2. Besides, the inhibition in assay [5] came out at 13%.

Regarding `C[S+]([O-])c1ccc(-c2cc(-c3ccc(F)cc3)c(-c3ccncc3)[nH]2)cc1` (stereo unspecified), the IC50 in assay [1] stood at 0.67 µM; in assay [2], 1.1 µM.

Turning to `Clc1ccc(-c2cc(-c3ccccc3)c(-c3ccncc3)[nH]2)cc1`, the IC50 in [1] was found to be 0.21 µM; in assay [4], 0.38 µM; in assay [2], 0.06 µM. Further, the Ratio in assay [3] turned out to be 1.8.

Take `C=CCOc1ccccc1-c1cc(-c2ccc(Cl)cc2)[nH]c1-c1ccncc1`: the inhibition in [11] came to 50%. Moreover, the IC50 in [1] stood at 4.74 µM; in assay [4], 0.26 µM; in assay [6] it was 0.27 µM; in assay [2], 0.017 µM. For the same compound, the Ratio in [3] came to 0.05.

For the compound `Clc1ccc(-c2cc(-c3ccccc3Br)c(-c3ccncc3)[nH]2)cc1`, the values for the IC50 in assay [1], in assay [4] and in assay [2] were 1 µM, 2.3 µM and 0.026 µM, respectively. In addition, the Ratio in assay [3] stood at 2.3.

For `CCc1ccc(-c2cc(-c3ccc(F)cc3)c(-c3ccncc3)[nH]2)cc1`, the figures for the IC50 in [1] and in [2] were 1.36 µM and 0.37 µM, respectively.

For the compound `C[S+]([O-])c1ccc(-c2cc(-c3ccncc3)c(-c3ccc(F)cc3)[nH]2)cc1` (stereo unspecified), half-maximal inhibition in [1] (IC50) was put at 0.0053 µM. For the same compound, in assay [8], the inhibition is 31%.

For `O=C(O)c1ccc(-c2cc(-c3ccc(F)cc3)c(-c3ccncc3)[nH]2)cc1`, the IC50 is 0.09 µM in assay [1] and more than 3 µM in [2].

Turning to `N#Cc1ccc(-c2cc(-c3ccc(F)cc3)c(-c3ccncc3)[nH]2)cc1`, the inhibition in assay [11] was 42%. The IC50 in [1] stood at 0.05 µM; in assay [4] it was 4.9 µM; in assay [6], 0.23 µM; in [2], 0.14 µM. Moreover, the Ratio in [3] was 102.

Consider `CCOC(=O)c1ccc(-c2cc(-c3ccc(F)cc3)c(-c3ccncc3)[nH]2)cc1`, for which the IC50 in [1] was determined as 0.26 µM; in assay [2], 0.85 µM.

Consider `Fc1ccc(-c2cc(-c3cccc(Cl)c3)[nH]c2-c2ccncc2)cc1`, for which the IC50 in assay [1] was 0.42 µM; in assay [4], 0.99 µM; in assay [6], 0.46 µM; in [2], 0.04 µM. Also, the Ratio in assay [3] was determined as 2.3. In addition, the inhibition in assay [5] was 28%.

Turning to `CCCCCCOc1ccccc1-c1cc(-c2ccc(Cl)cc2)[nH]c1-c1ccncc1`, the IC50 in [1] stood at 2.68 µM; in assay [4] it was 0.5 µM; in assay [6], 0.34 µM; in assay [2] it was 0.04 µM. In addition, the Ratio in assay [3] is 0.18. In addition, in assay [5], the inhibition stood at 22%.

The values are drawn from ChEMBL document CHEMBL1132135, “Potent, orally absorbed glucagon receptor antagonists” (Bioorg Med Chem Lett, 1999).
